Compounds with a hit are over-represented: about 2.5% of the library has one in this group of screens.
H9c2 TAG inh = triacylglycerol accumulation inhibition | H9c2 cells, Nile Red lipid (TAG) fluorescence; cells loaded with 200 µM oleic acid | inhibition, % at 12.5 µM | 230,000 tested, 0.66% active;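 active means pattern-corrected inhibition of lipid staining of at least 50% with the nuclear-stain viability signal not falling by more than 50%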;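 further: 0% = DMSO wells and 100% = triacsin C control wells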
SMARCA2 activ = SMARCA2 function activation, primary screen. activation, % at 9.1 µM. AID 652017. 370,000 tested, 1% active. MG213 cells, MMTV-luciferase reporter, dexamethasone, overnight; in the data active means activation above about 7.8%;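 further: 0% = vehicle wells and 100% = reference activator wells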
SR-BI DiI inh = mouse SR-BI HDL lipid transfer inhibition; Q61009; inhibition, % at 12.5 µM; ldlA[mSR-BI] CHO cells, DiI-HDL uptake fluorescence, 3 h; 320,000 tested, 0.96% active;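 active means mean replicate inhibition of at least 70% and a set share of replicates each scoring 70 or more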;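 further: 0% = median of neutral control wells and 100% = median of positive control wells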
Target sequence (Q61009 whole entry, looked up): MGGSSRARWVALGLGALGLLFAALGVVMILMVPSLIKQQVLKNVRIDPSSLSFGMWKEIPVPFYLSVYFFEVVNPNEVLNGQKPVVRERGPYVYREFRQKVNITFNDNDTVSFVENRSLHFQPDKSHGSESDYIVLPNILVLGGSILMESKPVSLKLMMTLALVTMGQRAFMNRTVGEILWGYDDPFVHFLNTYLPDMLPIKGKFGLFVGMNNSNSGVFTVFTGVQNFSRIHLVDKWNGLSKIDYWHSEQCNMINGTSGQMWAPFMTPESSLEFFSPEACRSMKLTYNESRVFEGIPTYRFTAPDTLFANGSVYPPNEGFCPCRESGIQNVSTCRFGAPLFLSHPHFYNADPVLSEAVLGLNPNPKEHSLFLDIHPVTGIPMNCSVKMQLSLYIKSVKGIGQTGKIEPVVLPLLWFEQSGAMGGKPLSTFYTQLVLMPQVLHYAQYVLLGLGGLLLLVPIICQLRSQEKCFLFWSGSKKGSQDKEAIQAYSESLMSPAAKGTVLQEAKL
Vif imaging = inhibitors of HIV Vif | HEK293T cells, Vif self-association by quenched fluorescence, imaging, 24 h | inhibition, % at 7.49 µM | 340,000 tested, 0.35% active; in the data active means inhibition above about 50%, passing the limit was not always enough
SR-BI DiI-HDL act = activators of SR-BI mediated HDL lipid uptake | CHO ldlA[mSR-BI] cells, DiI-HDL uptake fluorescence, 3 h; 100 = double the neutral-control signal | activation, % at 12.5 µM | AID 504775 | 320,000 tested, 0.096% active;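 active means mean replicate activation of at least 60% and every replicate at or above 60%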;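 further: 0% = median plate neutral-control signal and 100% = twice that signal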
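Test system: SR-BI-overexpressing, LDLR-lacking CHO cells; Medium: Ham's F12 with 0.5% BSA, HEPES 25 mM, pH 7.4; Schedule: 3 h, 37 °C; Technique: bottom-read fluorescence, 550/595 nm.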
Starred values were filed as active, the others as inactive; i = inactive; ? = inconclusive; . = no result shown.

SMILES	H9c2 TAG inh	SMARCA2 activ	SR-BI DiI inh	Vif imaging	SR-BI DiI-HDL act
COC(=O)C1=C(C)N(Cc2cccc(C(F)(F)F)c2)C(=NCc2cc(OC)c(OC)c(OC)c2)NC1CCc1ccccc1 (stereo unspecified)	.	-0.5	.	.	.
Cc1cccc(NC(=O)CSc2nnc(CNC(=O)c3ccc(S(=O)(=O)N(C)C)cc3)n2-c2cccc(C)c2)c1	.	-4.5	84.8*	1.2	-84.8
COc1ccc2c(=O)c3c(=O)n(-c4ccccc4)c(-c4ccc(C)cc4)nc3oc2c1	12.1	-0.3	91.6*	0.0	-91.6
COc1cc(OC)c(NC(=O)c2cc3ccccc3cc2O)cc1Cl	21.5	-3.1	93.9*	-17.0	-93.9
COc1cc(C)ccc1OCc1cc(C(=O)N2C[C@H]3CC[C@H]2C3)no1	.	2.7	3.2	-1.8	-3.2
COc1ccc(-c2cn3c(C)c(C(=O)Nc4cc(NC(C)=O)ccc4OC)sc3n2)cc1	.	-1.1	75.5*	-6.0	-75.5
Nc1c(Cl)nc(-c2ccccc2)nc1Cl	-4.8	0.9	-11.5	-9.2	11.5
N/C(=N\N=C\c1ccco1)SC1CC(=O)N(c2ccccc2)C1=O (stereo unspecified)	3.2	-1.1	14.4	10.7	-14.4
Cc1cc(C)c(S(=O)(=O)N2CCOC2CNC(=O)C(=O)NCCc2c[nH]c3ccccc23)c(C)c1 (stereo unspecified)	30.2	0.3	-196.4	-7.4	196.4*
Cc1[nH]nc(C(F)(F)F)c1CCC(=O)NC1CCCCCC1	3.3	-2.9	-16.0	58.5*	16.0
COc1cc(/C=C2/C(=N)N3C=CSC3=NC2=O)ccc1OCCOc1ccc(NC(C)=O)cc1	.	1.2	14.4	60.6*	-14.4
COc1cc([N+](=O)[O-])ccc1NC(=O)NCc1ccco1	14.6	-0.4	72.2*	8.3	-72.2
O=C(CSc1nnc(Cc2cc(=O)[nH]c(=O)[nH]2)n1-c1ccccc1)N1CCCCC1	-4.4	-0.1	-4.8	14.1	4.8
C/C(CCC1CC(C)(C)OC1=O)=N\NC(N)=S (stereo unspecified)	-18.2	-6.7	72.0*	0.7	-72.0
CCc1nnc(NC(=O)c2sc3nc4cc(C)ccc4cc3c2N)s1	5.6	-0.3	20.9	169.7*	-20.9
O=C1C(=O)c2cccnc2-c2ncccc21	.	-15.0	.	78.0*	.
CC(C)=CCCC1(C)C=Cc2c(c(C)cc3c2[nH]c2cc(O)ccc23)O1 (stereo unspecified)	.	0.8	106.6*	0.9	-106.6
CCNc1nc(ON=C(C)C)nc(N(C)C)n1	.	-0.5	-64.1	9.5	64.1*
COc1ccc(-c2csc(C3=C(O)CN(C(C)C)C3=N)n2)cc1OC	25.6	-0.1	84.2*	10.2	-84.2
Cc1cc(C(=O)N/N=C/c2c(C)nn(-c3ccccc3)c2Cl)n[nH]1	-6.0	-0.1	.	71.0*	.
CCC(NC(=O)CN1CCN(c2cccc(OC)c2)CC1)c1ccccc1 (stereo unspecified)	.	-4.5	.	.	.
Cn1cc(CC(=O)Nc2ccc(Nc3cccnc3)cc2)c2ccccc21	.	-3.8	.	.	.
CCOC(=O)C1=C(C)NC(=O)C(C#N)C1c1ccco1 (stereo unspecified)	.	1.2	-60.9	1.6	60.9*
CCOC(=O)Cc1cc(=O)n2[nH]c(-c3ccc(C)cc3)cc2n1	.	3.2	5.5	.	-5.5
CSCCC(NC(=O)OCc1ccccc1)C(=O)NC(Cc1c[nH]c2ccccc12)C(=O)O (stereo unspecified)	.	-2.7	.	.	.
SMILES	H9c2 TAG inh	SMARCA2 activ	SR-BI DiI inh	Vif imaging	SR-BI DiI-HDL act
Clc1ccc(COn2c(-c3ccc(Cl)cc3)nc3ccccc32)cc1	.	3.2	57.1	-9.7	-57.1
Cc1cccc(C)c1NC(=O)COc1ccc2c(C)c(Cc3ccccc3)c(=O)oc2c1C	.	1.2	-193.1	53.2*	?
Oc1ccccc1N=Nc1ccccc1O	.	-3.8	86.7*	1.4	-86.7
Cc1ccc(OCCSc2ncnc3sc(C)c(C)c23)cc1C	-26.4	-2.4	i	10.6	950.0*
Cc1ccc(-c2onc3ccc(C(=O)/C=C/N(C)C)cc23)cc1	.	1.7	29.5	.	-29.5
Cc1ccc(NC(=O)c2ccc(N/N=C/c3cccc(O)c3)c([N+](=O)[O-])c2)cc1	60.2*	0.7	95.3*	i	-95.3
CCOc1cc(/C=C2/C(=N)N3C=CSC3=NC2=O)ccc1OCCCOc1ccccc1C	.	-4.9	101.8*	-8.3	-101.8
CN(CCO)c1cccc2c1S(=O)(=O)N(Cc1cn(Cc3cccc(C(F)(F)F)c3)nn1)Cc1ccccc1O2	.	2.1	.	.	.
CN(C(=O)CSc1nnc(-c2ccc(F)cc2)c2ccccc12)C1CCS(=O)(=O)C1 (stereo unspecified)	-1.4	0.5	43.0	2.8	-43.0
COc1ccccc1CNC(=O)/C=C/c1ccc(Br)o1	51.3*	-1.8	-10.1	9.1	10.1
COc1ccc(S(=O)(=O)NC2(C(F)(F)F)NC(=O)N(CCc3ccccc3)C2=O)cc1 (stereo unspecified)	.	-0.1	.	55.1*	.
COc1ccc(-c2nc(NC(=O)C3CC(=O)N(c4ccc5c(c4)OCCO5)C3)sc2C)cc1 (stereo unspecified)	36.2	-6.8	74.3*	-19.4	-74.3
CC(C)(C)NCC(O)COc1ccccc1C1CCCC1 (stereo unspecified)	30.2	-1.7	9.5	51.6*	-9.5
O=C(Nc1nccs1)c1ccc(-c2ccc(Cl)cc2)o1	0.5	3.1	12.5	-1.5	-12.5
O=C(N/N=C/c1cc(Cl)cc([N+](=O)[O-])c1O)c1cccc(S(=O)(=O)N2CCOCC2)c1	-31.7	-1.7	125.4*	-6.9	-125.4
Oc1ccc(Nc2nc3ccccc3nc2Nc2ccc(O)cc2)cc1	109.5	.	90.1*	9.0	-90.1
C=CCN1C(=O)/C(=C2/Sc3ccc(OC)cc3N2C)SC1=Nc1ccccc1	6.4	1.4	96.1*	6.4	-96.1
Cc1ccccc1N1CCN(C(=O)CN2C(=O)CC(C)(C)S(=O)(=O)c3ccccc32)CC1	.	-1.9	.	.	.
CC1=C(/C=C/C(C)=N\NC(=O)c2ccncc2)C(C)(C)CCC1	7.4	-1.6	87.1*	-1.9	-87.1
Cc1ccc(C)c(N(C(=O)CNC(=O)c2ccco2)C(C(=O)NCC2CCCO2)c2ccccc2)c1 (stereo unspecified)	.	-3.1	-2.1	2.8	2.1
COC(=O)[C@@]12C[C@@H](CC(=O)NCC34CC5CC(CC(C5)C3)C4)C(=O)N(CCc3ccc(OC)c(OC)c3)C1=CCC(C)(C)C2	.	-5.9	.	.	.
Cc1cc(N(CCO)CCO)ccc1N=Nc1cc(F)ccc1F	72.7*	-0.3	63.0	-1.6	-63.0
COc1ccc(-c2c(C#N)c(N)nc(Sc3ccc(Cl)cc3)c2C#N)cc1	54.1*	4.0	-14.5	-6.1	14.5
C=CCCC1CN(Cc2ccc(OC)cc2)S(=O)(=O)c2c(Oc3ccc(C(C)C)cc3)cccc2O1 (stereo unspecified)	.	-4.1	.	.	.
O=C(N/C=N/OCc1ccc(Cl)cc1Cl)NOCc1ncc(C(F)(F)F)cc1Cl	-6.0	-1.8	83.2*	-8.1	-83.1
CCOc1ccccc1N(CC(=O)Nc1ccc(S(=O)(=O)N2CCOCC2)cc1)S(=O)(=O)c1ccccc1	-100.8	.	-4.2	2.5	4.2

Screening results from PubChem BioAssay.
